{"source": "paper PMC8033778", "about": "(ACS Pharmacology & Translational Science, 2021)", "assay": "In vivo stability of 18F-labeled Tz-derivatives", "details": "naïve mice, plasma 30 min p.i., radio-TLC, n = 4", "procedure,_shortened": "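Naïve mice received the 18F-labeled tetrazine. Blood was collected after 30 min and plasma analysed by radio-TLC. Stability is expressed as the fraction (%) of radioactivity corresponding to intact compound (n = 4).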"}
{"smiles": "Cc1nnc(-c2ccc(OCc3cn(CC[18F])nn3)cc2)nn1", "note": "[[^18F]5, 3-(4-((1-(2-[18F]Fluoroethyl)-1H-1,2,3-triazol-4-yl)methoxy)phenyl)-6-methyl-1,2,4,5-tetrazine]", "values": [{"measurement": "in vivo stability (% intact [18F]Tz after 30 min)", "result": 26, "unit": "%"}]}
